Measurements reported in PMC3889329 (Diabetes Therapy, 2013).

Experiments:
[1] = tested on: patients with type 2 diabetes mellitus; assay: Weighted mean daily glucose; type: in vivo, human; settings: for Mean MDG, mean (least squares) change from baseline to day 8: baseline day −2
How it was run: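 Eight-point weighted mean daily glucose was calculated as the 24 h glucose AUEC0–24 divided by 24 h. It was measured under standardized meals without OGTT on day −2 (baseline) and day 8, after multiple once-daily oral doses. Change from baseline is given as least squares means. Analysis used the treated set.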

[2] = tested on: patients with type 2 diabetes mellitus; assay: Fasting plasma glucose; type: in vivo, human; settings: day 10, 1 day after the last dose
How it was run: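 Fasting plasma glucose was measured after a 10 h overnight fast. Dosing was oral, once daily with 240 mL water: a single dose on day 1, none on day 2, then daily on days 3–9. Patients were randomized 3:1 to test compound or placebo within each dose group (2.5, 10, 25, 100 mg; n = 12 per group). Descriptive statistics used the treated set (n = 48).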

SGLT1 = settings: in vitro; cited from earlier work

In the case of `OC[C@H]1O[C@@H](c2ccc(Cl)c(Cc3ccc(O[C@H]4CCOC4)cc3)c2)[C@H](O)[C@@H](O)[C@@H]1O` [Empagliflozin], the “Mean MDG (SD), Day 8” value ([1]; 2.5 mg qd, without OGTT) is reported as 134 (42.7) mg/dL, the “Mean MDG change from baseline to day 8, difference to placebo” value (“Mean MDG change … difference to placebo” below) ([1]; 2.5 mg qd, without OGTT) is reported as −15.5, p < 0.05 mg/dL and the “Mean MDG, mean (least squares) change from baseline to day 8” value (“Mean MDG, mean (least squares) change” below) ([1]; 2.5 mg qd, without OGTT) is reported as -29.0 mg/dL. For the same compound, the “Mean MDG (SD), Day 8” value ([1]; 10 mg qd, n = 8, without OGTT) was 124 (18.9) mg/dL, the “Mean MDG change … difference to placebo” value ([1]; 10 mg qd, without OGTT) was −23.5, p < 0.01 mg/dL and the “Mean MDG, mean (least squares) change” value ([1]; 10 mg qd, without OGTT) was -37.0 mg/dL. The “Mean MDG (SD), Day 8” value ([1]; 25 mg qd, without OGTT) was 133 (36.2) mg/dL, the “Mean MDG change … difference to placebo” value ([1]; 25 mg qd, without OGTT) was −15.0, p = 0.052 mg/dL and the “Mean MDG, mean (least squares) change” value ([1]; 25 mg qd, without OGTT) was -28.5 mg/dL. For the same compound, the “Mean MDG (SD), Day 8” value ([1]; 100 mg qd, without OGTT) was 154 (17.9) mg/dL, the “Mean MDG change … difference to placebo” value ([1]; 100 mg qd, without OGTT) was −10.6, p = 0.168 mg/dL and the “Mean MDG, mean (least squares) change” value ([1]; 100 mg qd, without OGTT) was -24.1 mg/dL. The “FPG lower than on day 1” value [2] was “at least 14%” and the “Selectivity for SGLT2 over SGLT1” value (SGLT1) was > 2,500 fold.
